Reference: ChEMBL document CHEMBL1153266, “Synthesis and biological activity of anticoccidial agents: 2,3-diarylindoles” (Bioorg Med Chem Lett, 2009)
pIC50: −log10 of the molar value. The source made the active and inactive calls. No cut-off for these calls is given here.

Key:
[1] = system: Eimeria acervulina; assay: Antiparasitic activity against Eimeria acervulina at 50 ppm administered orally through feed after 7 days; type: functional
Outline: (§1)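 Each compound was given orally in the feed, and its anticoccidial activity was ranked in a seven-day efficacy model. Each Eimeria species got its own quantitative measure.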

[2] = molecular target: cGMP-dependent protein kinase (Eimeria tenella, UniProt Q8MMZ8); assay: Inhibition of Eimeria tenella parasite-specific cGMP-dependent protein kinase
cGMP-dependent protein kinase, sequence (Q8MMZ8 whole entry): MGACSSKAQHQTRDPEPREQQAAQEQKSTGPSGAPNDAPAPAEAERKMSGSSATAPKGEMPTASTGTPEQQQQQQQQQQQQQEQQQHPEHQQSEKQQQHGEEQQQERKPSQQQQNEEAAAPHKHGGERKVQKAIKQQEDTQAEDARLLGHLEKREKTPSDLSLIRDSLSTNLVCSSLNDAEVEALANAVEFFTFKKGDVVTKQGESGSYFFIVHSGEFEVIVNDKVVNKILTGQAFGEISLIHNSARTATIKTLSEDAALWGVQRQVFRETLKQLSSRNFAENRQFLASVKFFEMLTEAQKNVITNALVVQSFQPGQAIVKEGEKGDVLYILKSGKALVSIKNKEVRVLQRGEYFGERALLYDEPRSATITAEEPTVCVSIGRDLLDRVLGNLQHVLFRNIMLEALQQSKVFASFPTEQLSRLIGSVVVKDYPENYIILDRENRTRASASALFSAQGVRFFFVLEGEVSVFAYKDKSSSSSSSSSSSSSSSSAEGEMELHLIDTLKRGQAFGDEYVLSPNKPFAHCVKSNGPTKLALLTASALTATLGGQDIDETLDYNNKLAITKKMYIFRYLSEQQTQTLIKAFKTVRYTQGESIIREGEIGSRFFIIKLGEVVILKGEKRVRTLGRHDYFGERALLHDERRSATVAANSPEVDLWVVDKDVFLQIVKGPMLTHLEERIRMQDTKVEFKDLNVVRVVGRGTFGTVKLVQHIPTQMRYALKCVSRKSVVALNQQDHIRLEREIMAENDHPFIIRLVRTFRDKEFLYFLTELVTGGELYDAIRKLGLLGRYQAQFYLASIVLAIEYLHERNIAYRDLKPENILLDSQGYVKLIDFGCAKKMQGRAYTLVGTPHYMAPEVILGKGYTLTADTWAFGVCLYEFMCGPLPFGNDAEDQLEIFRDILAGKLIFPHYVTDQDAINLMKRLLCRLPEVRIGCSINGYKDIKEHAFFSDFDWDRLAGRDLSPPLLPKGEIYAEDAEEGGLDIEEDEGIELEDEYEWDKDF

[3] = system: Eimeria tenella; assay: Antiparasitic activity against Eimeria tenella at 50 ppm administered orally through feed after 7 days; type: functional; outline: as §1
[4] = system: Eimeria mitis; assay: Antiparasitic activity against Eimeria mitis at 50 ppm administered orally through feed after 7 days; type: functional; outline: as §1
[5] = system: Eimeria maxima; assay: Antiparasitic activity against Eimeria maxima at 50 ppm administered orally through feed after 7 days; type: functional; outline: as §1
[6] = system: Eimeria mitis; assay: Antiparasitic activity against Eimeria mitis at 6 ppm administered orally through feed after 7 days; type: functional; outline: as §1
[7] = system: Eimeria tenella; assay: Antiparasitic activity against Eimeria tenella at 6 ppm administered orally through feed after 7 days; type: functional; outline: as §1
[8] = system: Eimeria acervulina; assay: Antiparasitic activity against Eimeria acervulina at 6 ppm administered orally through feed after 7 days; type: functional; outline: as §1
[9] = system: Eimeria maxima; assay: Antiparasitic activity against Eimeria maxima at 6 ppm administered orally through feed after 7 days; type: functional; outline: as §1

Compound	Activity [1]	pIC50 [2]	Activity [3]	Activity [4]	Activity [5]	Activity [6]	Activity [7]	Activity [8]	Activity [9]
Fc1ccc(-c2[nH]c3cc(C4CCNCC4)ccc3c2-c2ccncc2)cc1	<50%	9.82	<50%	<50%	<50%	–	–	–	–
CN1CCC(c2ccc3c(-c4ccncc4)c(-c4ccc(F)cc4)[nH]c3c2)CC1	99%	9.82	50%	99%	50%	–	–	–	–
CCN1CCC(c2ccc3c(-c4ccncc4)c(-c4ccc(F)cc4)[nH]c3c2)CC1	<50%	9.80	50%	80%	80%	–	–	–	–
OCCN1CCC(c2ccc3c(-c4ccncc4)c(-c4ccc(F)cc4)[nH]c3c2)CC1	80%	10.00	50%	80%	<50%	–	–	–	–
CN1CCN(Cc2ccc3c(-c4ccncc4)c(-c4ccc(F)cc4)[nH]c3c2)CC1	<50%	8.05	80%	<50%	–	–	–	–	–
Fc1ccc(-c2[nH]c3cc(N4CCOCC4)ccc3c2-c2ccncc2)cc1	<50%	8.04	50%	<50%	–	–	–	–	–
CN1CCC(Cc2ccc3c(-c4ccncc4)c(-c4ccc(F)cc4)[nH]c3c2)CC1	<50%	8.80	<50%	50%	–	–	–	–	–
CN1CCC(c2ccn3c(-c4ccnc(N)n4)c(-c4ccc(F)cc4)nc3c2)CC1	–	–	–	–	–	80%	100%	80%	100%
CN1CCN(c2ccc3c(-c4ccncc4)c(-c4ccc(F)cc4)[nH]c3c2)CC1	<50%	–	<50%	<50%	–	–	–	–	–
OCCN1CCC(c2ccc3c(-c4ccncn4)c(-c4ccc(F)cc4)[nH]c3c2)CC1	50%	9.10	99%	100%	<50%	–	–	–	–
CN1CCC(c2ccc3c(-c4ccncn4)c(-c4ccc(F)cc4)[nH]c3c2)CC1	99%	9.40	<50%	50%	<50%	–	–	–	–
Nc1nccc(-c2c(-c3ccc(F)cc3)[nH]c3cc(C4CCNCC4)ccc23)n1	<50%	9.68	<50%	–	<50%	–	–	–	–
Fc1ccc(-c2[nH]c3cc(C4CCNCC4)ccc3c2-c2ccncn2)cc1	<50%	9.19	<50%	<50%	<50%	–	–	–	–
CN1CCN(C(=O)c2ccc3[nH]c(-c4ccc(F)cc4)c(-c4ccncc4)c3c2)CC1	<50%	7.90	80%	inactive	–	–	–	–	–
CN1CC(c2ccc3c(-c4ccncc4)c(-c4ccc(F)cc4)[nH]c3c2)C1	<50%	9.21	50%	<50%	–	–	–	–	–
CN1CCC(c2ccc3c(-c4ccnc(N)n4)c(-c4ccc(F)cc4)[nH]c3c2)CC1	<50%	9.66	80%	–	<50%	–	–	–	–
Nc1nccc(-c2c(-c3ccc(F)cc3)[nH]c3cc(C4CCN(CCO)CC4)ccc23)n1	<50%	9.52	<50%	–	<50%	–	–	–	–
